According to ChEMBL document CHEMBL5346889, “Discovery of 4-oxo-N-phenyl-1,4-dihydroquinoline-3-carboxamide derivatives as novel anti-inflammatory agents for the treatment of acute lung injury and sepsis” (Eur J Med Chem, 2023):
Active and inactive are the calls of the source. The calls are words filed in the database; no cut-off is given here.

Experiments:
[1] = system: J774.A1; experiment: Antiinflammatory activity in LPS-induced mouse J774.A1 cells assessed as inhibition of LPS-induced IL-6 release at 10 uM preincubated for 30 mins followed by LPS stimulation for 24 hrs by ELISA method; type: functional; details: time 24.5 hrs
In short: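 J774A.1 macrophages pretreated 30 min at 10 μM, then challenged with LPS 0.5 μg/mL for 24 h at 37 °C, 5% CO2. Medium IL-6 and TNF-α measured by ELISA, normalized to total lysate protein.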

[2] = system: J774.A1; experiment: Cytotoxicity against mouse J774.A1 cells assessed as reduction in cell viability at 10 uM incubated for 24 hrs by MTT assay; type: functional, cell-based
In short: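 J774A.1 macrophages exposed to 10 μM for 24 h; MTT at 5 mg/mL added for 4 h; absorbance read at 490 nm; viability expressed as percent of DMSO control.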

[3] = system: J774.A1; experiment: Inhibition of NF-kappaB pathway in LPS-induced mouse J774.A1 cells assessed as inhibition of p65 phosphorylation preincubated with compound for 2 hrs followed by LPS-stimulation and measured after 30 mins by Western blot analysis; type: cell-based; details: dose 5-10 µM, time 2.5 hrs
In short: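 J774A.1 cells preincubated with 10 or 5 μM or DMSO for 2 h, then LPS 0.5 μg/mL for 30 min. RIPA lysates run on 12.5% SDS-PAGE, transferred to PVDF, blocked with 5% milk; probed for IκB-α and p-p65, with GAPDH and p65 as loading controls; ECL detection; densitometry.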

[4] = system: Mus musculus; experiment: Protection against LPS-induced C57/BL6 mouse acute lung injury model assessed as improvement in structural distruption of lung tissue at 20 mg/kg via oral gavage preincubated for 30 mins followed by LPS stimulation for 6 hrs; type: functional, organism-based; details: time 6.5 hrs
In short: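 Mice dosed 20 mg/kg by gavage (dexamethasone 20 mg/kg comparator), intratracheal LPS 5 mg/kg 30 min later, killed at 6 h. Right upper lobe fixed in paraformaldehyde, H&E; lung wet/dry ratio; BALF protein, total cells and neutrophils counted; n = 5 mice per group, mean ± SEM.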

[5] = Cmax in rat at 10 mg/kg, po; type: ADME, organism-based; parameters: dose 10 mg/kg, route po; details: in vivo
In short: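 Rats dosed intravenously at 1 mg/kg or orally at 10 mg/kg; plasma pharmacokinetic parameters AUC(0-t), Tmax, T1/2, Cmax and oral bioavailability F derived from the two routes.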

Cmax [5]: 1680 ng/mL
Compound: COc1cc2nccc(Oc3ccc(NC(=O)c4cn(-c5ccccc5)c5ccccc5c4=O)cc3)c2cc1OC
inhibition at 10 µM [1]: 75%
Activity [2]: inactive
inhibition [3]: Dose-Dependent Effect
Activity [4]: Active
